Compound activity as filed in PubChem.
Only some compounds are listed: those with a hit (about 4.5% of all), similar ones and a draw of the others.
CHOP inh: inhibitors of CHOP promoter induction, primary screen, cell-based, unfolded protein response, luciferase reporter; CHO-K1 CHOP-promoter luciferase, tunicamycin-induced, 15-18 h; inhibition, % at 10 µM; 220,000 compounds, 3.8% hits; AID 2732, 2010;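 active = compounds that reduced the stress-induced luciferase reporter signal by more than about 70% of percent inhibition, limit read from the data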
NS3 helicase inh: inhibitors of HCV NS3 helicase, primary screen, biochemical, Cy5 molecular beacon fluorescence | 290,000 compounds, 0.56% hits | Hepatitis C virus NS3 helicase | inhibition, % at 10.9 µM | NS3 helicase DNA unwinding | AID 1800, 2009;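 active = inhibition above the mean of all tested compounds plus 3 SD, set per campaign, cut at about 35% in these data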
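assay system = NS3 helicase fragment of HCV | buffer or medium = MOPS pH 6.5, MgCl2, DTT, Tween20, BSA | timing = 60 min unwinding reaction at 25 °C after ATP addition | signal = Cy5 beacon fluorescence read at start and 1 h | read-out basis = % inhibition of unwinding | control set = low DMSO, high thioflavine S at 110 µM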
M18AAP inhibitor: PfM18AAP inhibitors, malaria aminopeptidase, primary screen, biochemical, QFRET, recombinant enzyme. M18 aspartyl aminopeptidase (Plasmodium falciparum 3D7). inhibition, % at 7.35 µM. H-Glu-NHMec fluorogenic cleavage. 290,000 compounds, 1.2% hits;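 active = inhibition above the campaign mean inhibition over all tested compounds plus 3 SD, cut at about 28% in these data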
UPR XBP1 act: activators of adaptive XBP1 UPR arm, primary screen, cell-based, CHO-XBP1 luciferase reporter, luminescence, uHTS. IRE1-XBP1 UPR activation; percent of tunicamycin response, DMSO as zero. activation, % at 20 µM. 330,000 compounds, 0.33% hits. AID 463104, 2010;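 active = versus positive control, 20 µM dose yields 30% or more activation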
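Material: CHO cell line with stable XBP1 luciferase reporter; schedule: 16-18 h cell attachment at 37 °C, then 6 h compound exposure; signal: glow luminescence from Steady-Glo reagent; medium: serum-containing F12 medium, 10% FBS; benchmarks: tunicamycin 10 µg/mL and vehicle-only wells; read-out: percent activation relative to tunicamycin reference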
p97 ATPase inh: inhibitors of human p97 ATPase, primary screen, biochemical | recombinant p97 ATPase, Kinase-Glo ATP luminescence, 3 h | 220,000 compounds, 0.42% hits | AID 1481, 2009 | Transitional endoplasmic reticulum ATPase (Homo sapiens), P55072 | inhibition, % at 8 µM; in the data active = inhibition above about 15%
Target sequence (P55072 whole entry, looked up): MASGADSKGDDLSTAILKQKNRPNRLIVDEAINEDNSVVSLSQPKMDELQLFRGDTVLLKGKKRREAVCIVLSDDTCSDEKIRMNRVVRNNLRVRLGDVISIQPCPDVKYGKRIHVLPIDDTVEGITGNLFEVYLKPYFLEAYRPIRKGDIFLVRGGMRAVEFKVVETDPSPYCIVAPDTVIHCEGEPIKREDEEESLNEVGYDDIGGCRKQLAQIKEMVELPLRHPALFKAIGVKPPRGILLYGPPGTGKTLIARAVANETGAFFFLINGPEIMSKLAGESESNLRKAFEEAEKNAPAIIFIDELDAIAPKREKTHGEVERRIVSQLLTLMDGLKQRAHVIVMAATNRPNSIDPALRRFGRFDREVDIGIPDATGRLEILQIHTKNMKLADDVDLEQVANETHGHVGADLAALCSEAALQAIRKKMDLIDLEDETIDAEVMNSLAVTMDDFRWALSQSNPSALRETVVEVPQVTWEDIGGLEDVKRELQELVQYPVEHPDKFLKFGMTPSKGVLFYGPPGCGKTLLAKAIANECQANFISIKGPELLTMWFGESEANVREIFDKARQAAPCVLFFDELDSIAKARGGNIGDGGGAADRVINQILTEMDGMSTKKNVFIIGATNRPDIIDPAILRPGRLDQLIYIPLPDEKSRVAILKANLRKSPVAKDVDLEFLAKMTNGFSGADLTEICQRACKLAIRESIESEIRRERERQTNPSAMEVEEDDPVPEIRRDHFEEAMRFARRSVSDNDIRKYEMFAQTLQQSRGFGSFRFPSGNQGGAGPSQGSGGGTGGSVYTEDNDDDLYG
CHOP UPR activ: activators of apoptotic CHOP UPR arm, primary screen, cell-based, CHO-CHOP luciferase reporter, luminescence, uHTS; AID 449763, 2010; activation, % at 10 µM; 330,000 compounds, 0.34% hits; UPR activation; percent of tunicamycin response over DMSO baseline;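 active = at 10 µM dose, activation of 40% or more, normalized to positive control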
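Test system: CHO-CHOP cells, stable luciferase reporter of PERK-eIF2a-CHOP signalling | Quantity: 500 CHO-CHOP cells per well | Buffer or medium: F12 plus 10% serum | Compound dosing: 10 µM single point, 0.5% DMSO | Schedule: 6 h compound treatment, 37 °C | Signal: Luciferase luminescence | Control set: Tunicamycin high control, DMSO low control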
NS3 hel confirm: HCV NS3 helicase inhibitors, retest, confirmation, biochemical, Cy5 molecular beacon fluorescence, triplicate. shares compounds with NS3 helicase inh. NS3 helicase DNA unwinding. inhibition, % at 10.9 µM. 1,600 compounds, 31% hits;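 active = inhibition above the mean of all tested compounds plus 3 SD, cutoff set per campaign, cut at about 36% in these data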
FID counter trip: compounds displacing fluorescent DNA intercalator, artefact control for HCV NS3 helicase inhibitor project, biochemical, FID fluorescence, triplicate; DNA fluorescent intercalator displacement; 1,600 compounds, 4% hits; inhibition, % at 7.9 µM; shares compounds with NS3 helicase inh; in the data active = inhibition above about 37%;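 note: higher means more displacement of ethidium bromide from the DNA hairpin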
Hits are given with their value; i = inactive; nt = no result given.

SMILES | CHOP inh | NS3 helicase inh | M18AAP inhibitor | UPR XBP1 act | p97 ATPase inh | CHOP UPR activ | NS3 hel confirm | FID counter trip
N#CC1=C(N)Oc2ccc3ccc(O)cc3c2C1c1ccsc1 (configuration not stated) | i | 53 | i | nt | i | nt | i | i
CN1C(=O)[C@H]2[C@@H](/C=C/c3ccccc3)N3C(=O)CN(CCO)C(=O)[C@@]3(Cc3ccccc3)[C@H]2C1=O | nt | 44 | i | i | nt | i | i | i
C[C@@H](NC(=O)Cn1ccc(N)nc1=O)c1cccc2ccccc12 | nt | nt | nt | i | nt | i | nt | nt
O=C(CN1C(=O)C2CC=CCC2C1=O)NCC1COc2ccccc2O1 (configuration not stated) | i | 85 | i | i | i | i | i | i
O=C(O)CCNc1cc(N2CCN(C(=O)c3ccco3)CC2)c2noc3c2c1C(=O)c1ccccc1-3 | nt | 56.9 | 34.6 | i | nt | i | 76.3 | i
CC(C)COc1cccc(C(=O)Nc2ccc(CN3CCOCC3)cc2)c1 | nt | i | i | i | nt | i | nt | nt
Cc1ccc(CNC(=O)C2CCCN2C(=O)Nc2ccccc2)cc1 (configuration not stated) | nt | i | i | i | nt | i | nt | nt
O=C(/C=C/c1ccccc1)N1CCC[C@H]1CO | i | i | i | i | i | i | nt | nt
CN=C1S/C(=C\c2cn(C(C)=O)nc2-c2ccccc2)C(=O)N1C | nt | i | i | nt | i | nt | nt | nt
COc1ccc(Nc2nc(C)cc(=O)[nH]2)c(OC)c1 | i | i | i | i | i | i | nt | nt
Cc1ccccc1C(C)NS(=O)(=O)c1ccc2c(c1)OCCO2 (configuration not stated) | nt | nt | nt | i | nt | i | nt | nt
Cc1ccc(-c2cc(C(F)(F)F)c(C#N)c(=O)[nH]2)cc1 | i | i | i | i | i | i | nt | nt
O=C(Nc1ccccc1)c1sc(Cl)nc1-c1ccccc1 | i | i | i | i | i | i | nt | nt
Cc1cc(/C=C2\SC(=S)NC2=O)c(C)n1C1CC1 | i | 76 | i | i | i | i | 36 | i
CC(=O)N1CCN(C(=O)c2cccc(S(=O)(=O)N3CCN(c4ccccc4)CC3)c2)CC1 | nt | nt | nt | i | nt | i | nt | nt
Cc1ccc(/C=C2\Oc3cc(OCC(=O)NN)ccc3C2=O)o1 | nt | 39 | i | i | nt | i | i | i
COc1ccc2ccccc2c1C(=O)/C=C\c1ccoc1 | i | 55 | i | i | i | i | i | i
NC(=O)c1ccsc1NC(=O)CCS(=O)(=O)c1ccc(Cl)cc1 | nt | nt | nt | i | nt | i | nt | nt
CCOC(=O)c1ccc(NC(=O)COC)cc1 | i | i | i | i | i | i | nt | nt
Cc1cc(-c2csc(NC(=O)c3ccccc3C(F)(F)F)n2)c(C)n1Cc1ccccc1 | i | 49.8 | i | i | i | i | i | i
O=C(Nc1cc(C(F)(F)F)ccc1N1CCOCC1)C1Cc2ccccc2CN1C(=O)c1ccco1 (configuration not stated) | 71.8 | 57.4 | i | i | i | i | i | i
COc1ccc2c(c1)cc(C(=O)N/N=C/c1c(O)c(C(=O)O)cc3ccccc13)n2C | nt | 79.5 | i | i | nt | i | 104.2 | i
COc1ccc(S(=O)(=O)N2CCCC(C(=O)NC3CC3)C2)cc1Cl (configuration not stated) | nt | i | i | i | nt | i | nt | nt
CC(=O)NCCc1nc2cc(NS(=O)(=O)c3ccc(Cl)cc3)ccc2n1C | nt | 37 | i | i | nt | i | i | i
CCOc1ccc(-n2nc3cc(C)c(N)cc3n2)cc1 | nt | 63 | i | i | nt | i | i | i
SMILES | CHOP inh | NS3 helicase inh | M18AAP inhibitor | UPR XBP1 act | p97 ATPase inh | CHOP UPR activ | NS3 hel confirm | FID counter trip
COCCN(C(=O)CNC(=O)c1ccco1)C(C(=O)NC1CCCC1)c1ccccc1 (configuration not stated) | nt | i | i | i | nt | i | nt | nt
Cc1cc(C)cc(-n2c(SCC(=O)NCc3ccc4c(c3)OCO4)nc3ccccc3c2=O)c1 | i | i | i | i | i | i | nt | nt
O=C(CCC1CCN(Cc2ccc(Cl)cc2)CC1)NC1CC1 | nt | 36.2 | i | i | nt | i | i | i
CC(C)c1ccc(/C=C/c2[nH]c(=O)[nH]c(=O)c2[N+](=O)[O-])cc1 | nt | 56 | i | i | nt | i | 53 | i
Cn1cccc1CC(=O)NNC(=S)Nc1ccc(F)cc1 | i | 36 | i | i | i | i | i | i
COc1ccc(C(=O)c2coc3c2C(=O)C(=O)c2ccccc2-3)cc1 | i | 41 | i | i | i | i | i | i
COc1ccc(NC(=O)c2ccc(NC3=NC4CS(=O)(=O)CC4S3)cc2)cc1 (configuration not stated) | nt | 47 | i | i | nt | i | i | i
Cc1ccc2nc(/C(C#N)=C\c3ccc(N4CCOCC4)o3)[nH]c2c1 | i | i | i | i | i | i | nt | nt
O=C(NCc1ccc2c(c1)OCO2)c1nc(S(=O)(=O)Cc2ccccc2)ncc1Cl | nt | i | i | i | nt | i | nt | nt
O=C(O)c1cc(N2N=C(C(F)(F)F)/C(=C/C=C/c3ccco3)C2=O)ccc1Cl | i | 60.8 | i | nt | i | nt | 80.0 | 70.8
Cc1ccc(S(=O)(=O)N/N=C/c2cccc([N+](=O)[O-])c2)cc1 | i | i | i | i | i | i | nt | nt
COc1ccc(OC)c(S(=O)(=O)Nc2c(NC3CCCCC3)c3ccccc3oc2=O)c1 | nt | i | i | i | nt | i | nt | nt
CCCCn1c(=O)[nH]c(=O)c2c1nc(-c1ccc(-c3ccc(F)cc3)o1)n2C | i | i | i | i | i | i | nt | nt
Cc1nnc(SCC2=C(C(=O)O)N3C(=O)C(NC(=O)c4cc(F)c(F)cc4Cl)C3SC2)s1 (configuration not stated) | i | 36 | i | i | i | i | i | i
CCOc1ccc(C(=O)N2CCN(c3cnn(-c4ccccc4)c(=O)c3Cl)CC2)cc1 | i | 40 | i | i | i | i | i | i
